According to ChEMBL document CHEMBL2062465, “Sesquiterpenoids from Incarvillea arguta: absolute configuration and biological evaluation” (J Nat Prod, 2012):
pIC50: −log10 of the molar value. Activity calls are given as the source filed them. The rule behind the calls is not given here. Peptide text beside a SMILES is read from it. * marks the point of attachment. Cbz = O=C(OCc1ccccc1)*

Experiments:
[1] = system: RAW264.7; assay: Antiinflammatory activity in mouse RAW264.7 cells assessed as inhibition of LPS-stimulated NO production after 18 hrs by Griess reagent method; format: functional, cell-based; conditions: RAW264.7, 18 h
Procedure, shortened: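 NO release measured in LPS-stimulated RAW264.7 macrophages. DMSO wells were included, and MG-132 (proteasome inhibitor) served as positive control. Cell viability was checked by MTT in each experiment. IC50 was derived.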

[2] = system: RAW264.7; assay: Cytotoxicity against mouse RAW264.7 cells at 0.04 to 25 uM by MTT assay; format: cell-based; conditions: raw264.7, 25 µM
Procedure, shortened: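 Viability of RAW264.7 macrophages was checked by MTT alongside each NO-production experiment, at 0.04, 0.2, 1, 5 and 25 μM.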

[3] = system: HL-60; assay: Cytotoxicity against human HL60 cells after 48 hrs by MTT assay; format: functional, cell-based; conditions: HL-60, 48 h
Procedure, shortened: (§1)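 MTT viability assay on human tumour lines. Adherent cells were seeded and allowed to attach 12 h before drug addition. Suspension cells were seeded immediately before dosing at (1−2) × 10^5 cells/mL. Cells were exposed to a range of concentrations for 48 h. Cisplatin and taxol were positive controls. IC50 values were calculated from viability.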

[4] = system: SMMC-7721; assay: Cytotoxicity against human SMMC7721 cells after 48 hrs by MTT assay; format: functional, cell-based; conditions: SMMC-7721, 48 h; procedure, shortened: as §1
[5] = system: MCF7; assay: Cytotoxicity against human MCF7 cells after 48 hrs by MTT assay; format: functional, cell-based; conditions: MCF7, 48 h; procedure, shortened: as §1
[6] = system: SW480; assay: Cytotoxicity against human SW480 cells after 48 hrs by MTT assay; format: functional, cell-based; conditions: SW480, 48 h; procedure, shortened: as §1
[7] = system: A549; assay: Induction of intracellular calcium influx in human A549 cells at 10 uM after 12 hrs by fluorescence analysis; format: functional, cell-based
Procedure, shortened: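 A549 cells were seeded at 0.5 × 10^4 cells/well and grown 12 h. They were loaded with Fluo-4 AM for 30 min, then washed three times with HBSS. Compounds were tested at 10 μM in Ca2+-containing HBSS. Intracellular calcium was imaged and analysed on an automated cell-based fluorescence-imaging system.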

C=C(CO)[C@@H]1CC(=O)C2=CCC[C@H](C)[C@@]2(C)C1 [ARGUTOSINE B]
pIC50 [1]: 5.24
Activity [2]: Non-toxic
pIC50 [3]: 4.82
pIC50 [4]: 4.47
pIC50 [5]: 4.87
pIC50 [6]: 4.81

C[C@H]1CCC=C2C(=O)C=C([C@]3(CO)CC[C@@](O)(CO)C4=C3C(=O)C3=CCC[C@H](C)[C@@]3(C)C4)C[C@@]21C [DIINCARVILONE A]
pIC50 [3]: < 4.40
pIC50 [4]: < 4.40
pIC50 [5]: < 4.40
pIC50 [6]: < 4.40
Activity [7]: Active

C[C@H]1CCC=C2C(=O)C=C([C@]3(CO)CC[C@](O)(CO)C4=C3C(=O)C3=CCC[C@H](C)[C@@]3(C)C4)C[C@@]21C [DIINCARVILONE B]
pIC50 [3]: < 4.40
pIC50 [4]: < 4.40
pIC50 [5]: < 4.40
pIC50 [6]: < 4.40
Activity [7]: Active

C[C@H]1CCC=C2C(=O)C=C([C@]3(CO)CC[C@@H](CO)C4=C3C(=O)C3=CCC[C@H](C)[C@@]3(C)C4)C[C@@]21C [DIINCARVILONE C]
pIC50 [3]: < 4.40
pIC50 [4]: < 4.40
pIC50 [5]: < 4.40
pIC50 [6]: < 4.40

C[C@H]1CCC=C2C(=O)C=C([C@]3(CO)CCC(=O)C4=C3C(=O)C3=CCC[C@H](C)[C@@]3(C)C4)C[C@@]21C [DIINCARVILONE D]
pIC50 [3]: < 4.40
pIC50 [4]: < 4.40
pIC50 [5]: < 4.40
pIC50 [6]: < 4.40
Activity [7]: Active

C[C@H](CO)C1=CC(=O)C2=CCC[C@H](C)[C@@]2(C)C1 [INCARVILONE A]
pIC50 [3]: < 4.40
pIC50 [4]: < 4.40
pIC50 [5]: < 4.40
pIC50 [6]: < 4.40

CC(C)C[C@@H](C=O)NC(=O)[C@H](CC(C)C)NC(=O)[C@H](CC(C)C)NC(=O)OCc1ccccc1 [MG-132] (Cbz-Leu-Leu-Leu-aldehyde)
pIC50 [1]: 7.10
